From PubChem BioAssay
Rad51 HR inh: blocks human Rad51 in homologous recombination; inhibition, % at 10 µM; 200,000 compounds, 0.085% hits; AID 1385; Q06609; hRad51 DNA strand exchange, fluorescence dequenching;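 active means inhibition above 40% at the single screening dose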
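Material: human Rad51–ssDNA filaments; Probe or stimulus: labelled 47-mer dsDNA for strand exchange; Doses: single 10 µM dose; Incubation: 37 °C 15-min filament assembly, 30-min compound preincubation, 15-min exchange; Technique: FRET fluorescence dequenching, excitation 485 nm, emission 520 nm; Measure: Fluorescence-based percent inhibition, control- and blank-normalised; Benchmarks: plate control and blank wells.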
Insulin prom up: MIN6 insulin promoter up-regulation | AID 1625 | 190,000 compounds, 0.3% hits | MIN6 insulin promoter-GFP reporter, high-content imaging; stronger effect = higher value | z-score at 5 µM;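 active means z-score above 3 at 5 µM with at least 500 cells counted in the well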
WT yeast gro inh: growth inhibition of WT yeast, mitochondrial fusion screen | AID 1362 | inhibition, % at 10 µM | mitochondrial fusion phenotypic screen, WT strain | 190,000 compounds, 2.1% hits; in the data active means inhibition above about 58%; tested in S. cerevisiae
KCC2 mod: modulators of human KCC2 chloride dependent transport. Q9H2X9. KCC2 cells, thallium flux FluoZin-2 fluorescence. 190,000 compounds, 2.2% hits. B-score of Tl+ flux slope (higher = more flux/activation; lower = inhibition) at 10 µM. AID 1456;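 active means thallium flux slope and its plate-corrected score both differing from the plate sample mean at a set confidence after two filtering rounds, in either direction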;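 further: slope of fluorescence scaled to starting intensity during 10 to 20 s after thallium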
Target sequence (Q9H2X9 whole entry, looked up): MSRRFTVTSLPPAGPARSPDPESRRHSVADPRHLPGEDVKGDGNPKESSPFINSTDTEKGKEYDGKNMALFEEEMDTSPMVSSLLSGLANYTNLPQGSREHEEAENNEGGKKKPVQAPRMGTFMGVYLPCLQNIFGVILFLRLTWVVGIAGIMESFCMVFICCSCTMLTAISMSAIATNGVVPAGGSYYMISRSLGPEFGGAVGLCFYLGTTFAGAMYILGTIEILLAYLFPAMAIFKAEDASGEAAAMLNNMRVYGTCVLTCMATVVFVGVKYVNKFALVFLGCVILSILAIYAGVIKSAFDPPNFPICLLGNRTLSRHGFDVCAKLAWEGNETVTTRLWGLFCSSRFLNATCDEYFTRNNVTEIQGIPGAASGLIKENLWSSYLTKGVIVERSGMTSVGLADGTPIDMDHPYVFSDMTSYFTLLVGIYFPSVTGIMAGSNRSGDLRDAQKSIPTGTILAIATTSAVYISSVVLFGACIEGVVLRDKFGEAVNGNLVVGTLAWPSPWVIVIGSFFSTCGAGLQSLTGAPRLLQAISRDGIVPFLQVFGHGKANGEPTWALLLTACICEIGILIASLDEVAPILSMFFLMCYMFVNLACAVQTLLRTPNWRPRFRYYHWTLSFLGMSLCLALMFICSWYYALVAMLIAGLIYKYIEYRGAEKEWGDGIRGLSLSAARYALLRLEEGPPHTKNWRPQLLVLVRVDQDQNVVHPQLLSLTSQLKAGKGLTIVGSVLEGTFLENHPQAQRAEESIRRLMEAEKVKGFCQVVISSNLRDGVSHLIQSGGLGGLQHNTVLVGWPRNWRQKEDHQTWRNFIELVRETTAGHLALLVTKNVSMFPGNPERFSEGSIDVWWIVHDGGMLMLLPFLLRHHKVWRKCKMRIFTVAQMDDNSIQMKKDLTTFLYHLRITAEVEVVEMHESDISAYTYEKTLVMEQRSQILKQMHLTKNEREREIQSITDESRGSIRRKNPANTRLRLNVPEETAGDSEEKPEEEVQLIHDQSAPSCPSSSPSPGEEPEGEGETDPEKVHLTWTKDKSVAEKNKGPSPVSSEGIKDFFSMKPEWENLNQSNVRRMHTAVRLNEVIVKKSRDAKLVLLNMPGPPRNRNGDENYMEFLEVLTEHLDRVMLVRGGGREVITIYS
SKKanGAS inh: blocks kanamycin growth of S. pyogenes SKKanGAS strain. 300,000 compounds, 1.3% hits. BacTiter-Glo, 6 h. inhibition, % at 7.5 µM. AID 1662;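 active means mean replicate score, as percent of positive control median, at least 50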;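 further: strain carries kanamycin resistance gene driven by streptokinase promoter and grows in 40 µg/ml kanamycin; loss of luminescence reflects streptokinase promoter inhibition or plain growth inhibition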
Autophagy HCS: autophagy modulation, high-content screen. MEF GFP-LC3 puncta imaging; test concentration mostly 10 µM. calls only at 10 µM (by protocol). 190,000 compounds, 0.98% hits. AID 463193;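 active means percentage of spot-positive cells more than 3 SD above its plate mean, without a fluorescence outlier flag or 80% toxicity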
Hits are given with their value; n = inactive; x = no result shown; + = active, no number. This is a sample that favours compounds with a hit; in the whole collection about 4.2% have one here.

SMILES	Rad51 HR inh	Insulin prom up	WT yeast gro inh	KCC2 mod	SKKanGAS inh	Autophagy HCS
O=C(Nc1ccccc1F)c1ccc(-c2cccc([N+](=O)[O-])c2)o1	x	x	x	x	n	x
COc1ccc(CC(=O)N2CCOCC2)cc1OC	n	n	87	n	n	n
CC(=O)NCCCc1nc2ccccc2n1Cc1ccccc1F	n	n	x	n	n	x
CC(C)CNC(=O)c1oc2ccccc2c1COc1ccccc1	x	n	63.0	n	n	n
O=C(NCc1nnc(SCC(=O)N2CCCCC2)o1)c1c(F)cccc1Cl	x	x	x	x	n	x
Fc1cccc(Cn2cc(C(=S)N3CCCCC3)c3ccccc32)c1	n	n	76	n	n	n
CCOc1ccccc1C(=O)Nc1ccc(-n2nncc2C(C)(C)C)cc1	n	n	n	n	n	n
O=C1c2ccccc2C(Nc2ccc(S(=O)(=O)N3CCOCC3)cc2)N1Cc1ccco1 (centres undefined)	n	n	n	n	n	n
CCCc1cc(-c2nc(-c3ccc(Cl)cc3)cs2)ccn1	n	n	78	n	n	n
CC(C)(C)CC(C)(C)NC(=O)/C=C/C(=O)O	n	n	x	n	n	x
O=C(NC(=S)Nc1cccc(Cl)c1N1CCCCC1)c1ccc2c(c1)OCCO2	n	n	n	n	61.0	n
Nc1ccc(-c2nc3ccc(N)cc3[nH]2)cc1	x	n	n	x	n	n
FC(F)(F)c1ccc(C2[C@H]3CN(Cc4cccnc4)[C@H](c4ccccc4)C34CC2(c2cccnc2)C4)cc1 (some centres undefined)	n	n	x	n	53	x
CCCCn1c(N)c(N(CC(C)C)C(=O)c2cc(S(=O)(=O)N3CCCCC3)ccc2C)c(=O)[nH]c1=O	x	x	x	x	n	x
CC(/C=C1\SC(=S)N(NS(=O)(=O)c2ccccc2)C1=O)=C\c1ccccc1	n	n	x	n	57	x
CN(C)c1ccc(/C=C/c2cccc[n+]2[O-])cc1	x	n	x	n	n	x
Cc1ccccc1OC(=O)n1c(=S)oc2cc(Cl)ccc21	n	n	n	2.6	n	n
Cc1ccc(C(=O)CC(=O)c2ccccc2)cc1	x	x	x	x	52.7	x
NC(=O)NNC1=Nc2cccc3cccc1c23	n	n	n	x	n	n
C/C(=N\NC(=S)Nc1ccc(F)cc1)c1ccc2c(c1)OCCO2	n	n	n	48	n	n
CC(Oc1ccccc1Cl)C(=O)N(Cc1cccs1)C1CCS(=O)(=O)C1 (centres undefined)	x	x	x	x	n	x
Cc1nn(-c2ccccc2)c(C)c1/C=N/Nc1nc2ccccc2[nH]1	n	n	n	n	60.0	n
Cc1nn(C)cc1S(=O)(=O)N1CCCCC1C (centres undefined)	x	x	x	x	n	x
CCOC(=O)c1ccc(CNCc2ccccc2)cc1	n	n	n	n	n	n
C=CCNC1=C(Cl)C(=O)N(c2cccc(Cl)c2Cl)C1=O	n	n	64	n	n	n
SMILES	Rad51 HR inh	Insulin prom up	WT yeast gro inh	KCC2 mod	SKKanGAS inh	Autophagy HCS
O=C(c1ccc(=O)[nH]n1)N1CCc2ccccc2C1	n	n	x	n	n	x
Cc1cc(C)n(CCCNC(=O)C2CC(=O)N(Cc3ccccc3)C2)n1 (centres undefined)	x	x	x	x	n	x
CC(=O)n1cc([C@H]2C=C(C(=O)NCc3ccccc3)O[C@@H](OCc3ccc(CO)cc3)C2)c2ccccc21	n	x	n	-2.8	n	n
Cc1sc(NC(=O)COc2ccccc2)c(C#N)c1-c1ccccc1	n	n	n	n	n	n
CCSc1ccc(/C(N)=N/OC(=O)c2cccs2)cn1	x	x	x	x	n	x
CC(C)=CCC12Oc3cc(O)ccc3C1(O)Oc1cc(O)c([C@H]3C=C(C)CC(c4ccc(O)cc4O)[C@H]3C(=O)c3ccc(O)cc3O)c(O)c1C2=O (some centres undefined)	n	x	x	x	111.1	x
CCOc1cc(CNC(C)(C)CO)cc(Br)c1OCc1ccc(Cl)cc1Cl	n	n	88	n	n	n
COC(=O)C1(c2ccccc2)NC(c2ccc(O)cc2)C2C(=O)N(c3ccc4c(c3)OCO4)C(=O)C21 (centres undefined)	n	n	x	n	n	x
Cn1cnnc1SCCCN1C(=O)c2cccc3cccc(c23)C1=O	x	n	n	n	n	n
